The text below walks through data of ChEMBL document CHEMBL1139838 (J Med Chem, 2007).

Active and inactive are the calls of the source. The calls are words filed in the database; no cut-off is given here. Where a SMILES comes first, the peptide text is derived from it. [ ]: non-standard residue; d: D form. Tic = O=C(O)[C@@H]1Cc2ccccc2CN1; Cha = N[C@@H](CC1CCCCC1)C(=O)O

The target in assay [1] is Mu-type opioid receptor (Rattus norvegicus, UniProt P33535). In words: Displacement of [3H]DAMGO from mu opioid receptor in Wistar rat brain membrane. It counts as cell membranes. The procedure, abridged:
(§1)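 Wistar rat brain membranes in 50 mM Tris·HCl pH 7.4 with 200-300 µg protein. Tritiated ligand at 0.5-1 nM, with fresh unlabeled peptide at 10^-12 to 10^-5 M, for 45 min at 35 °C. Stopped by rapid GF/C filtration and ice-cold buffer washes, then scintillation counting. Nonspecific binding defined with 10 µM naloxone. Duplicates, repeated two or three times, mean ± SEM.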
For orientation: In a radioligand displacement assay an active substance lowers the binding of a labelled ligand.

Assay [2] concerns the target Delta-type opioid receptor (Rattus norvegicus, UniProt P33533). In words: Displacement of [3H]Ile5,6-deltorphin from delta opioid receptor in Wistar rat brain membrane. It counts as cell membranes. In short, it runs like this: as §1
In assay [3] the target is Delta-type opioid receptor (Mus musculus) (UniProt P32300). To be noted: Vas deferens.
Assay [4] addresses Delta-type opioid receptor (Homo sapiens) (UniProt P41143). In words: Activity at human delta opioid receptor expressed in CHO cells by [35S]GTP-gamma-S binding assay. The class given is functional, cell-based. Background: GTPγS is a poorly hydrolysed GTP analogue; its binding reports G protein activation.
The target in assay [5] is Mu-type opioid receptor (Cavia porcellus) (UniProt P97266). Conditions: Ileum.
Assay [6] shares this target. Conditions: Ileum. The source holds these as a separate data set.

Delta-type opioid receptor, sequence (P33533 whole entry): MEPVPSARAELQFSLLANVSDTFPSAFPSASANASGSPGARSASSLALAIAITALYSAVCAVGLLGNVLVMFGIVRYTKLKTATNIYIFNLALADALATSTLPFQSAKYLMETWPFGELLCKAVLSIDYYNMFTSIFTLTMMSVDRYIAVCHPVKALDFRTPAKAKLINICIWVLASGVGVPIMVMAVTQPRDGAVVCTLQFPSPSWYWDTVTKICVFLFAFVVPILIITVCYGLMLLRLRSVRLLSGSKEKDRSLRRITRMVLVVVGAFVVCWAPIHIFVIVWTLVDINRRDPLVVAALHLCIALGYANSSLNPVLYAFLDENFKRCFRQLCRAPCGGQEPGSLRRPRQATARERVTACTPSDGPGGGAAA
Mu-type opioid receptor, sequence (P33535 whole entry): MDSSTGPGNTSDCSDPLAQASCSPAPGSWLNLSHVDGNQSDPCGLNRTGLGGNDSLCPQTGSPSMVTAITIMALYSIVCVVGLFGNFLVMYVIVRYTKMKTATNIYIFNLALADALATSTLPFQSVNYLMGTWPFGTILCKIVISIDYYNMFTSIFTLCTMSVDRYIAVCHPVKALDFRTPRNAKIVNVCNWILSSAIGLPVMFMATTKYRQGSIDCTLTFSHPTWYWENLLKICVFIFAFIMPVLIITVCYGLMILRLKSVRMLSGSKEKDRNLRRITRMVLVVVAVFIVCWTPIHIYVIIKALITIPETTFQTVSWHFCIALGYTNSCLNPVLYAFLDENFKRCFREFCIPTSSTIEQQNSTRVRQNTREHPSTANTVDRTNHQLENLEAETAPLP
Delta-type opioid receptor (Mus musculus), sequence (P32300 whole entry): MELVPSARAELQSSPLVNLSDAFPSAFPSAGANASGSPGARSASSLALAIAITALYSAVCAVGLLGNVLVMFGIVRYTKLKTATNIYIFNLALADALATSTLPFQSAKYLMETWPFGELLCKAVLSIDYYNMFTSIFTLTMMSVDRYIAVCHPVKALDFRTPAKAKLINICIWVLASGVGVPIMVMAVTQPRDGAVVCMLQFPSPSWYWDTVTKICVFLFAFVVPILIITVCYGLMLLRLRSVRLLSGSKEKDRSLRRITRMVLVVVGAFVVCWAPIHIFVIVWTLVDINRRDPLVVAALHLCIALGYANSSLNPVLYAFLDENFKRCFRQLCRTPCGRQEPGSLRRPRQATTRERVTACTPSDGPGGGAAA
Delta-type opioid receptor (Homo sapiens), sequence (P41143 whole entry): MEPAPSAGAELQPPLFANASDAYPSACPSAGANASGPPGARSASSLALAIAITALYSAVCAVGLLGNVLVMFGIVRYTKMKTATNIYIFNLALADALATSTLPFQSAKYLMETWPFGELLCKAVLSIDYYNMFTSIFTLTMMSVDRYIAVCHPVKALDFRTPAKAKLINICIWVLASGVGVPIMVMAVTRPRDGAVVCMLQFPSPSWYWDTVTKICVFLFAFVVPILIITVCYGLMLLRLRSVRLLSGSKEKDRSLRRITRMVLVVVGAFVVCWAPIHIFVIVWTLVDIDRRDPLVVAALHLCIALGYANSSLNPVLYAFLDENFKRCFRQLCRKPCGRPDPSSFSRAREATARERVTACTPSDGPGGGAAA
Mu-type opioid receptor (Cavia porcellus), sequence (P97266 whole entry): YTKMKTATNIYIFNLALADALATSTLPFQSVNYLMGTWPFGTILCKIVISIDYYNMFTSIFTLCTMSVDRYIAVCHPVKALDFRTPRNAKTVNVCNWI

Consider `Cc1cc(O)cc(C)c1C[C@H](N)C(=O)N1Cc2ccccc2C[C@H]1C(=O)N[C@@H](C(=O)N[C@@H](Cc1ccccc1)C(N)=O)[C@@H](C)C1CCCCC1`, for which the values for the Ki in assay [1] and in assay [2] were 200 nM and 7 nM, respectively.
Compound `N[C@@H](Cc1ccc(O)cc1)C(=O)N1Cc2ccccc2C[C@H]1C(=O)N[C@@H](CC1CCCCC1)C(=O)N[C@@H](Cc1ccccc1)C(=O)O` (H-Y[Tic][Cha]F-OH) came in with a Ke in assay [3] of 0.44 nM. Moreover, the inhibition constant Ki (as a rule, a measure of affinity in units of concentration, obtained from inhibition or displacement) in assay [1] is 3600 nM; in assay [2], 0.61 nM.
`Cc1cc(O)cc(C)c1C[C@H](N)C(=O)N1Cc2ccccc2CC1C(=O)N[C@H](C(=O)N[C@@H](Cc1ccccc1)C(N)=O)[C@H](C)C1CCCCC1` (stereo partly drawn) displayed a Ke in assay [3] of 0.68 nM. Besides, the outcome in assay [4] was inactive. Also, the IC40 in assay [5] is 110 nM.
In the case of `Cc1cc(O)cc(C)c1C[C@H](N)C(=O)N1Cc2ccccc2C[C@H]1C(=O)N[C@H](C(=O)N[C@@H](Cc1ccccc1)C(=O)O)[C@H](C)C1CCCCC1`, the Ki in assay [1] stood at 280 nM; in assay [2], 2 nM.
On to `Cc1cc(O)cc(C)c1C[C@H](N)C(=O)N1Cc2ccccc2CC1C(=O)N[C@@H](C(=O)N[C@@H](Cc1ccccc1)C(N)=O)[C@H](C)C1CCCCC1` (stereo partly drawn), for which the Ke in assay [3] was determined as 1.7 nM; in assay [6] it was 670 nM. Also, the outcome in assay [4] was inactive.
The matching figures for `Cc1cc(O)cc(C)c1C[C@H](N)C(=O)N1Cc2ccccc2CC1C(=O)N[C@@H](C(=O)N[C@@H](Cc1ccccc1)C(N)=O)[C@@H](C)C1CCCCC1` (stereo partly drawn): 1.94 nM, 120 nM and “inactive”.
In assay [3], `Cc1cc(O)cc(C)c1C[C@@H](N)C(=O)N1Cc2ccccc2C[C@H]1C(=O)N[C@@H](Cc1ccccc1)C(=O)N[C@@H](Cc1ccccc1)C(=O)O` came in with a Ke of 0.2 nM.
Regarding `Cc1cc(O)cc(C)c1C[C@H](N)C(=O)N1Cc2ccccc2C[C@H]1C(=O)N[C@H](C(=O)N[C@@H](Cc1ccccc1)C(N)=O)[C@H](C)C1CCCCC1`, the results for the Ki in assay [1] and in assay [2] were 170 nM and 4.1 nM, respectively.
Regarding `Cc1cc(O)cc(C)c1C[C@H](N)C(=O)N1Cc2ccccc2C[C@H]1C(=O)N[C@@H](C(=O)N[C@@H](Cc1ccccc1)C(=O)O)[C@H](C)C1CCCCC1`, the Ki in assay [1] came to 580 nM; in assay [2], 2 nM.
The matching figures for `Cc1cc(O)cc(C)c1C[C@H](N)C(=O)N1Cc2ccccc2C[C@H]1C(=O)N[C@H](C(=O)N[C@@H](Cc1ccccc1)C(=O)O)[C@@H](C)C1CCCCC1`: 1400 nM and 0.48 nM.
Take `NC(=O)[C@H](Cc1ccccc1)NC(=O)[C@H](Cc1ccccc1)NC(=O)[C@@H]1Cc2ccccc2CN1C(=O)[C@H](N)Cc1ccc(O)cc1`: the values for the Ke in assay [3] and in assay [5] were 18 nM and 1700 nM, respectively.
Turning to `N[C@@H](Cc1ccc(O)cc1)C(=O)N1Cc2ccccc2C[C@H]1C(=O)N[C@@H](Cc1ccccc1)C(=O)N[C@@H](Cc1ccccc1)C(=O)O` (H-Y[Tic]FF-OH), the Ke in assay [3] was 4.8 nM; in assay [5], above 10000 nM.
`Cc1cc(O)cc(C)c1C[C@H](N)C(=O)N1Cc2ccccc2CC1C(=O)N[C@@H](C(=O)N[C@@H](Cc1ccccc1)C(=O)O)[C@@H](C)C1CCCCC1` (stereo partly drawn): the Ke stood at 0.11 nM in assay [3] and 19 nM in assay [6]. The result in assay [4] was inactive.
Taken in the same sequence, the figures for `Cc1cc(O)cc(C)c1C[C@H](N)C(=O)N1Cc2ccccc2CC1C(=O)N[C@H](C(=O)N[C@@H](Cc1ccccc1)C(=O)O)[C@@H](C)C1CCCCC1` (stereo partly drawn) were 0.24 nM, 970 nM and “inactive”.
Take `Cc1cc(O)cc(C)c1C[C@H](N)C(=O)N1Cc2ccccc2C[C@H]1C(=O)N[C@H](C(=O)N[C@@H](Cc1ccccc1)C(N)=O)[C@@H](C)C1CCCCC1`: the Ki in assay [1] came out at 330 nM; in assay [2], 4 nM.
Taken in the same sequence, the figures for `Cc1cc(O)cc(C)c1C[C@H](N)C(=O)N1Cc2ccccc2C[C@H]1C(=O)N[C@@H](C(=O)N[C@@H](Cc1ccccc1)C(=O)O)[C@@H](C)C1CCCCC1` were 55 nM and 1.5 nM.
Taken in the same sequence, the figures for `Cc1cc(O)cc(C)c1C[C@H](N)C(=O)N1Cc2ccccc2C[C@H]1C(=O)N[C@@H](C(=O)N[C@@H](Cc1ccccc1)C(N)=O)[C@H](C)C1CCCCC1` were 290 nM and 13 nM.
For `Cc1cc(O)cc(C)c1C[C@H](N)C(=O)N1Cc2ccccc2CC1C(=O)N[C@@H](C(=O)N[C@@H](Cc1ccccc1)C(=O)O)[C@H](C)C1CCCCC1` (stereo partly drawn), the Ke in assay [3] worked out at 0.55 nM; in assay [6], 290 nM. Further, in assay [4], the result was inactive.
Turning to `Cc1cc(O)cc(C)c1C[C@H](N)C(=O)N1Cc2ccccc2CC1C(=O)N[C@H](C(=O)N[C@@H](Cc1ccccc1)C(N)=O)[C@@H](C)C1CCCCC1` (stereo partly drawn), the Ke is 0.77 nM in assay [3] and 340 nM in assay [6]. The outcome in assay [4] was inactive.
Turning to `Cc1cc(O)cc(C)c1C[C@H](N)C(=O)N1Cc2ccccc2CC1C(=O)N[C@H](C(=O)N[C@@H](Cc1ccccc1)C(=O)O)[C@H](C)C1CCCCC1` (stereo partly drawn), in assay [3], the Ke amounted to 0.81 nM. Also, in assay [4], the result was inactive. The 30% effect concentration (IC30) (usually the concentration at which the effect reaches the 30% level) in assay [5] worked out at 150 nM.
